In ChEMBL document CHEMBL5375970, “Discovery of Potent and Selective WDR5 Proteolysis Targeting Chimeras as Potential Therapeutics for Pancreatic Cancer” (J Med Chem, 2023):
Activity calls are given as the source filed them. The rule behind the calls is not given here.

How the values were obtained:
Type in all cases: cell-based
[1] = target: T1, Cereblon/Ikaros (Homo sapiens) (UniProt Q96SW2+Q13422); experiment: PROTAC activity at CRBN/IKZF1 in human MV4-11 cells assessed as degradation of IKZF1 protein at 0.01 to 5 uM incubated for 18 hrs by Western blotting analysis; details: dose 0.01-5 µM
Method in brief: (§1)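 MV4;11 cells (RPMI 1640, 10% FBS) and MIA PaCa-2 cells (DMEM, 10% FBS) treated with DMSO or compound for 18 h. Whole-cell lysates immunoblotted for WDR5, IKZF1 (MV4;11 only) and LIMD1 (MV4;11 only), with tubulin as loading control and fluorescent secondary antibodies. Representative of at least two independent experiments.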

[2] = target: T2, Protein cereblon/WD repeat-containing protein 5 (Homo sapiens) (UniProt P61964+Q96SW2); experiment: PROTAC activity at CRBN/WDR5 in human MV4-11 cells assessed as degradation of WDR5 protein at 0.01 to 5 uM incubated for 18 hrs by Western blotting analysis; details: dose 0.01-5 µM; method in brief: as §1
[3] = target: T2, Protein cereblon/WD repeat-containing protein 5 (Homo sapiens); experiment: PROTAC activity at CRBN/WDR5 in human MIA PaCa-2 cells assessed as degradation of WDR5 protein at 0.01 to 5 uM incubated for 18 hrs by Western blotting analysis; details: dose 0.01-5 µM; method in brief: as §1
[4] = target: T2, Protein cereblon/WD repeat-containing protein 5 (Homo sapiens); experiment: PROTAC activity at CRBN/WDR5 in human MV4-11 cells assessed as degradation of WDR5 protein at 0.5 uM incubated for 18 hrs by Western blotting analysis; method in brief: as §1
[5] = target: T3, Protein cereblon/LIM domain-containing protein 1 (Homo sapiens) (UniProt Q96SW2+Q9UGP4); experiment: PROTAC activity at CRBN/LIMD1 in human MV4-11 cells assessed as degradation of IKZF1 protein at 2 uM incubated for 18 hrs by Western blotting analysis; method in brief: as §1
[6] = target: T3, Protein cereblon/LIM domain-containing protein 1 (Homo sapiens); experiment: PROTAC activity at CRBN/LIMD1 in human MV4-11 cells assessed as degradation of IKZF1 protein at 0.5 uM incubated for 18 hrs by Western blotting analysis; method in brief: as §1
[7] = target: T1, Cereblon/Ikaros (Homo sapiens); experiment: PROTAC activity at CRBN/IKZF1 in human MV4-11 cells assessed as degradation of IKZF1 protein at 0.5 uM incubated for 18 hrs by Western blotting analysis; method in brief: as §1
[8] = target: T1, Cereblon/Ikaros (Homo sapiens); experiment: PROTAC activity at CRBN/IKZF1 in human MV4-11 cells assessed as degradation of IKZF1 protein at 2 uM incubated for 18 hrs by Western blotting analysis; method in brief: as §1
[9] = target: T2, Protein cereblon/WD repeat-containing protein 5 (Homo sapiens); experiment: PROTAC activity at CRBN/WDR5 in human MV4-11 cells assessed as degradation of WDR5 protein at 2 uM incubated for 18 hrs by Western blotting analysis; method in brief: as §1
[10] = system: von Hippel-Lindau disease tumor suppressor/WD repeat-containing protein 5 (Homo sapiens), P61964+P40337 [K32R]; experiment: PROTAC activity at human VHL/human WDR5 K32R mutant expressed in HEK293T cells assessed as degradation of WDR5 protein at 0.25 to 5 uM incubated for 3 days by Western blotting analysis; details: dose 0.25-5 µM, time 3.0 day
Method in brief: (§2)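 HEK293T cells were lentivirally transduced with doxycycline-inducible (1 μg/mL) 3×FLAG WDR5 wild type, K32R or K296R and selected with puromycin for 4 days. The stable lines were treated with a concentration series for 72 h. Lysates were run on 4–12% SDS-PAGE and immunoblotted for WDR5 with a vinculin loading control, with at least two independent experiments.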

[11] = target: von Hippel-Lindau disease tumor suppressor/WD repeat-containing protein 5 (Homo sapiens, UniProt P61964+P40337); experiment: PROTAC activity at human VHL/human WDR5 wild type expressed in HEK293T cells assessed as degradation of WDR5 protein incubated for 3 days by Western blotting analysis; details: time 3.0 day; method in brief: as §2
[12] = system: von Hippel-Lindau disease tumor suppressor/WD repeat-containing protein 5 (Homo sapiens), P61964+P40337 [K296R]; experiment: PROTAC activity at human VHL/human WDR5 K296R mutant expressed in HEK293T cells assessed as degradation of WDR5 protein at 0.25 to 5 uM incubated for 3 days by Western blotting analysis; details: dose 0.25-5 µM, time 3.0 day; method in brief: as §2

T3 sequence (Q96SW2 whole entry, looked up, the tested form may be a part): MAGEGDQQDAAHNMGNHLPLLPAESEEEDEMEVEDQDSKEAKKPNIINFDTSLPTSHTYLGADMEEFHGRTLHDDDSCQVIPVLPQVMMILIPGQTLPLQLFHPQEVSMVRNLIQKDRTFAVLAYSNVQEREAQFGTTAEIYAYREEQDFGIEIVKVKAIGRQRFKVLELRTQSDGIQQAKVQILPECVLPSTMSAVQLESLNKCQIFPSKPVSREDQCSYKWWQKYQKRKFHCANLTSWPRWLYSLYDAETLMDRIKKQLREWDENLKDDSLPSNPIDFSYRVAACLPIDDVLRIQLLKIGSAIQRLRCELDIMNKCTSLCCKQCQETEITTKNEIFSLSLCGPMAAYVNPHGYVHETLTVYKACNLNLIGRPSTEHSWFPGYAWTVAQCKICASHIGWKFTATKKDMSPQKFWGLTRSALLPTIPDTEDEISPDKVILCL
T3 sequence (Q9UGP4 whole entry, looked up, the tested form may be a part): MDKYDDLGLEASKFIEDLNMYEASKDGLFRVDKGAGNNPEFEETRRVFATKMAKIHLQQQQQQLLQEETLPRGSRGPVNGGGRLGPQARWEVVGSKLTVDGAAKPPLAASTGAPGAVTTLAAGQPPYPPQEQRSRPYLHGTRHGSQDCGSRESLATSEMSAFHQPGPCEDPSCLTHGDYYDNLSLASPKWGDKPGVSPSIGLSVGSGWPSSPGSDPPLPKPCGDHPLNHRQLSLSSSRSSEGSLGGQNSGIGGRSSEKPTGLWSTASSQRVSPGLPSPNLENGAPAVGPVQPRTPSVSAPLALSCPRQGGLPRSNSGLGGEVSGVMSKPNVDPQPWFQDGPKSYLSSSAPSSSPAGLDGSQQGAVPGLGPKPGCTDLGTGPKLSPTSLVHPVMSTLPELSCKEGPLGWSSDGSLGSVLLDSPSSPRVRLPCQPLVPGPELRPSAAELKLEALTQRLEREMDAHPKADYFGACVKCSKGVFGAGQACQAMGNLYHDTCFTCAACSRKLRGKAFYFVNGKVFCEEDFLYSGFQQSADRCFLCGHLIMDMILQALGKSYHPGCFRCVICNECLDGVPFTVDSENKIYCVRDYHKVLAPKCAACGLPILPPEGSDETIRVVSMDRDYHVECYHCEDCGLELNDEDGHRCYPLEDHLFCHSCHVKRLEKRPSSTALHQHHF

SMILES: C[C@@H]1CN(c2ccc(-c3cc(C(=O)NCCCCCCCNC(=O)COc4cccc5c4C(=O)N(C4CCC(=O)NC4=O)C5=O)ccc3F)cc2NC(=O)c2c[nH]c(=O)cc2C(F)(F)F)C[C@H](C)N1C (stereo partly specified)
- Activity [1]: inactive
- Activity [2]: Active
- Activity [3]: Active

SMILES: CN1CCN(c2ccc(-c3cccc(CN4CCN(CCNC(=O)CCCCNC(=O)COc5cccc6c5C(=O)N(C5CCC(=O)NC5=O)C6=O)CC4)c3)cc2NC(=O)c2c[nH]c(=O)cc2C(F)(F)F)CC1 (stereo unspecified)
- Activity [4]: Active
- Activity [5]: inactive
- Activity [6]: inactive
- Activity [7]: inactive
- Activity [8]: inactive
- Activity [9]: Active

SMILES: Cc1ncsc1-c1ccc([C@H](C)NC(=O)[C@@H]2C[C@@H](O)CN2C(=O)[C@@H](NC(=O)CNC(=O)c2ccc(F)c(-c3ccc(N4C[C@@H](C)N(C)[C@@H](C)C4)c(NC(=O)c4c[nH]c(=O)cc4C(F)(F)F)c3)c2)C(C)(C)C)cc1
- Activity [10]: Active
- Activity [11]: Dose-Dependent Effect
- Activity [12]: inactive

SMILES: CN1CCN(c2ccc(-c3cccc(CN4CCN(CCNC(=O)CCCCCCCNC(=O)COc5cccc6c5C(=O)N(C5CCC(=O)NC5=O)C6=O)CC4)c3)cc2NC(=O)c2c[nH]c(=O)cc2C(F)(F)F)CC1 (stereo unspecified)
- Activity [4]: Active
- Activity [5]: inactive
- Activity [6]: inactive
- Activity [7]: inactive
- Activity [8]: inactive
- Activity [1]: inactive
- Activity [2]: Active
- Activity [9]: Active
- Activity [3]: Active
